# Source: PubChem BioAssay
# Rows were chosen to be rich in hits. Some 2.6% of all compounds tested hit in one or more screens of this group.
# ARFGAP1 inh = inhibits rat ARF GTPase activating protein 1 | Q62848 | Arfgap1-stimulated ARF1 GTP hydrolysis, GDP FP detection | inhibition, % at 16.5 µM | 0.26% of 360,000 active;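 active = inhibition above a per-plate limit, mean inhibition of low control wells plus 3 SD, cut at about 25% in these data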;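 also: 0% = DMSO wells with enzyme and 100% = wells lacking Arfgap1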
# Target sequence (Q62848 1-136 limits assumed): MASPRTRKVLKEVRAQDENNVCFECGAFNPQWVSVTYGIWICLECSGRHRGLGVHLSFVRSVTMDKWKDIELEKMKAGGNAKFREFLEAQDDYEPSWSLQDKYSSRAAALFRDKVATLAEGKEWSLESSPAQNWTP
#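 Material – truncated rat Arfgap1 GAP domain · Buffer or medium – HEPES-based buffer, pH 7.5 · Reagent – human ARF1(Δ1-17)-GTP substrate · Dosing – 16.5 µM single point, 1.26% DMSO · Schedule – GTP hydrolysis reaction 2 h at 25 °C · Technique – GDP detection by fluorescence polarization · Benchmarks – No-Arfgap1 wells (100%) versus DMSO full-reaction wells (0%) · Repeats – single replicate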
# esBAF inh = inhibitors of esBAF chromatin remodeling in mouse ES cells. AID 602393. Bmi1-luciferase knock-in reporter, 24 h; 100% = twice the neutral-well signal. 2% of 350,000 active. reporter increase, % at 12.5 µM; in the data active = activation above about 40%;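 also: 0% = median of the plate's neutral control wells and 100% = double that signal; a rise in the Bmi1 reporter signal indicates esBAF inhibition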
# ASAP1 GAP inh = inhibitors of human ASAP1 ArfGAP activity; Q9ULH1; 0.19% of 360,000 active; ASAP1-stimulated ARF1 GTP hydrolysis, GDP FP detection; inhibition, % at 16.5 µM; in the data active = inhibition above about 25%;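 also: 0% = vehicle with enzyme and substrate and 100% = no enzyme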
# Target sequence (Q9ULH1 325-724 limits assumed): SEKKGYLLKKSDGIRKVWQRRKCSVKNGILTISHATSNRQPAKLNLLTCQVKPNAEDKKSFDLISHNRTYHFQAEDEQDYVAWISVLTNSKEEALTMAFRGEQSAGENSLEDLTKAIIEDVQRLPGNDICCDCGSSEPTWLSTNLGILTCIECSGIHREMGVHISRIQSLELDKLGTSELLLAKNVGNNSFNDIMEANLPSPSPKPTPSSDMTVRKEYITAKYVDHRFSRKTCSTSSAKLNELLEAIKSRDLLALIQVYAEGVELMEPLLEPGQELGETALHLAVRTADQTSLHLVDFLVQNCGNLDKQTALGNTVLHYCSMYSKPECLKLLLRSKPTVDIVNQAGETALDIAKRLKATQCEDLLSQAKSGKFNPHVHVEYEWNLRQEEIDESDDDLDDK
# SMARCA2 act = increases SMARCA2 function in MMTV reporter cells; MG213 cells, MMTV-luciferase reporter, dexamethasone, overnight; activation, % at 9.1 µM; 1% of 370,000 active; in the data active = activation above about 7.8%;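 also: 0% = vehicle wells and 100% = reference activator wells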
# Starred values were filed as active, the others as inactive; nt = no result shown.
SMILES,ARFGAP1 inh,esBAF inh,ASAP1 GAP inh,SMARCA2 act
Clc1cccc(-c2nc3ccc(Br)cn3c2Cc2ccsc2)c1,4,43*,-2,3
O=C1CSC(=S)N1N=Cc1ccc(OCc2ccccc2)cc1,0,50*,0,-1
CC1CCN(Cc2nc(-c3ccccc3)no2)CC1,10,55*,2,5
COC(=O)c1ccc(CSc2nnc(N)s2)cc1,16,30,-9,-1
Cc1cc(N)n2ncc(-c3ccc(F)cc3)c2n1,13,58*,-14,0
CCC1CCCN1Cn1cnc2c([nH]c3ccc(Cl)cc32)c1=O (configuration not stated),-1,nt,0,9.7*
Cc1cc(Cl)ccc1NC(=O)c1ccc2c(c1)OCO2,2,77*,4,0
Cc1nc(C#N)c(N/N=C/c2cccc(Cl)c2)o1,6,93*,2,7
CCOC(=O)c1cccc(NC(=O)Nc2ccc(OCC)cc2)c1,10,nt,3,0
C[C@H]1CN([C@@H](C)CO)C(=O)Cc2cc(NC(=O)Nc3ccccc3)ccc2O[C@H]1CN(C)C,nt,4,nt,nt
COCC1CCN(C(=O)c2ccc3oc(CCCc4ccccc4)nc3c2)C1 (configuration not stated),1,46*,-9,1
Cc1ccc(OCCn2cnc3ccccc3c2=O)c([N+](=O)[O-])c1,6,92*,2,1
C(=C\c1nccc2c1[nH]c1ccccc12)/c1ccccc1,13,26,16,6
C[C@@H]1CCCCO[C@H](CN(C)C)[C@@H](C)CN([C@@H](C)CO)C(=O)c2cc(NC(=O)c3ccncc3)ccc2O1,nt,-1,nt,nt
Cc1noc(C)c1S(=O)(=O)Nc1ccc2c(c1)CC(=O)N([C@H](C)CO)C[C@H](C)[C@H](CN(C)C(=O)Nc1ccc(F)cc1)O2,nt,-3,nt,nt
CC(=O)c1ccc(OCc2cc(C(=O)NCCn3nc(C)cc3C)no2)cc1,0,44*,-5,2
CC(/C=C/c1ccccc1)=N\Nc1ccccc1[N+](=O)[O-],7,44*,1,-2
Cc1ccc(OCC(=O)Nc2ccc3c(c2)ncn3C)cc1,-7,-7,-12,4
CCN1C(=C2C(=O)c3ccccc3C2=O)C=Cc2ccccc21,-4,44*,-8,0
CN1CCN(C(=O)c2c(NC(=O)c3ccco3)sc3c2CCC(C(C)(C)C)C3)CC1 (configuration not stated),3,-3,-7,-2
COCC(=O)N(C)C[C@@H]1Oc2ncc(-c3ccccc3OC)cc2C(=O)N([C@H](C)CO)C[C@@H]1C,nt,-9,nt,nt
N#C/C(=C\c1ccc(N2CCOCC2)o1)c1ccccc1,3,94*,-7,6
CCCc1ccc2oc(C(=O)N3CCC(COC)C3)c(C)c2c1 (configuration not stated),-3,54*,5,6
Cc1ccc(C)c(OCc2cc(C(=O)N3CC[C@H](O)C3)no2)c1,3,47*,15,8
Cc1ccc(Cc2c(-c3ccccc3)nc3cc(C)ccn23)cc1,-3,42*,0,2
SMILES,ARFGAP1 inh,esBAF inh,ASAP1 GAP inh,SMARCA2 act
COCCn1c(C)cc(C(=O)CSc2nc3ccccc3c(=O)n2Cc2ccco2)c1C,12,97*,3,4
O=c1cc(-c2ccsc2)oc2ccccc12,6,33,-3,5
CCC(=O)Nc1cccc(NC(=S)NC(=O)c2ccc(C)cc2)c1,-7,96*,-9,-1
O=C(C[C@H]1C=C[C@H](NC(=O)C2CC2)[C@@H](CO)O1)NCCCN1CCOCC1,nt,-5,nt,nt
CC(C)CC#Cc1ccc2c(c1)O[C@@H](CN(C)C(=O)c1cccnc1)[C@@H](C)CN([C@@H](C)CO)S2(=O)=O,nt,8,nt,nt
CC(=O)NNc1ncnc2c1cnn2-c1ccc(C)c(C)c1,-5,nt,-6,0
CC(NC(=O)CCc1nnc(Cc2cccc(C(F)(F)F)c2)o1)C1CC1 (configuration not stated),-1,37,3,4
C[C@@H]1C[C@H]2[C@@H]3C[C@H](F)C4=CC(=O)C=C[C@]4(C)[C@@]3(F)[C@@H](O)C[C@]2(C)[C@@]1(O)C(=O)COC(=O)C(C)(C)C,13,0,-4,-3
C[C@H](NC(=O)C[C@H]1C[C@H]2c3cc(NC(=O)Cc4ccncc4)ccc3O[C@H]2[C@H](CO)O1)c1ccccc1,nt,10,nt,nt
COc1ccccc1NC(=O)N[C@@H]1C=C[C@H](CC(=O)NCc2ccc(Cl)c(Cl)c2)O[C@H]1CO,nt,7,nt,nt
COc1ccc(/C=C/C(=O)c2ccc(Cl)s2)cc1O,1,56*,-5,2
O=C(/C=C/c1ccccc1)Nc1cccc(C(=O)NCCCCc2ccccc2)c1,4,43*,-11,-3
Cc1ccc(OCc2cc(C(=O)N3CCN(C4CCCC4)CC3)no2)cc1C,-5,8,12,1
Cn1c(-c2ccccc2)c(/C=N/NC(=O)c2ccc(O)cc2)c2ccccc21,-5,63*,-3,2
CNC[C@H]1Oc2ccc(NC(=O)Nc3cccc4ccccc34)cc2C(=O)N([C@H](C)CO)C[C@H]1C,nt,4,nt,nt
O=C1C(=O)N(Cc2ccccc2)C(=O)N1CCN1C(=O)c2ccccc2C1=O,0,nt,6,-3
CCOc1ccc(-c2csc(NC(=O)c3ccco3)n2)cc1,0,58*,5,0
COc1ccc(C(=O)Nc2ccc3c(c2)nc(CCNC(=O)c2ccco2)n3C)cc1,9,48*,13,5
O=C(NCc1cccnc1)c1cc(-c2ccccc2)on1,-1,47*,7,3
CO[C@@H]1CN(C)C(=O)c2cc(NC(=O)NC3CCCCC3)ccc2OC[C@@H](C)N(C(C)=O)C[C@@H]1C,nt,-2,nt,nt
CCCC(=O)Nc1ccc2c(c1)C(=O)N(C)C[C@@H](OC)[C@H](C)CN(C(=O)c1cccnc1)[C@@H](C)CO2,nt,0,nt,nt
COc1ccc([C@H]2Cc3cccc(O)c3C(=O)O2)cc1O,-3,55*,2,4
CCN(CC)C(=O)CN(C#N)c1nc(C)cc(C)n1,-4,-2,-3,2
CCOC(=O)c1cc(=O)n2c(nc3ccccc32)[nH]1,0,55*,-12,2
S=c1nccc(-c2ccc3c(c2)CCO3)[nH]1,-6,nt,4,-3
CC(C)NC(=O)N(C)C[C@@H]1OCc2ccccc2-c2ccccc2C(=O)N([C@H](C)CO)C[C@H]1C,nt,-2,nt,nt
Cc1ccccc1C(=O)O/N=C(\N)c1ccccc1,14,41,-2,4
Cc1cccc(N/N=C/c2ccc(C)s2)c1,0,74*,2,4
Cc1cccc(NC(=S)N/N=C/c2ccc([N+](=O)[O-])s2)c1,12,nt,0,-7
